# Source: PubChem BioAssay
# Rows were chosen to be rich in hits. Some 1.8% of all compounds tested hit in one or more screens of this group.
# UHRF1 binding: blocks human UHRF1 binding to methylated DNA. UHRF1 binding to methylated oligo, TR-FRET. inhibition, % at 4.4 µM. AID 687016. Q96T88. 370,000 compounds, 0.75% hits; in the data active = inhibition above about 21%;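 also: UHRF1 SRA domain binding a hemimethylated CpG hairpin DNA probe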
# TDP2 absorb: blocks human TDP2 phosphodiesterase activity; O95551; recombinant TDP2, T5PNP hydrolysis, p-nitrophenol absorbance 415 nm; inhibition, % at 12.8 µM; 370,000 compounds, 0.34% hits; AID 720702;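 active = inhibition above the mean of all tested compounds plus 3 SD, set per campaign, cut at about 25% in these data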
# Target sequence (O95551 whole entry, looked up): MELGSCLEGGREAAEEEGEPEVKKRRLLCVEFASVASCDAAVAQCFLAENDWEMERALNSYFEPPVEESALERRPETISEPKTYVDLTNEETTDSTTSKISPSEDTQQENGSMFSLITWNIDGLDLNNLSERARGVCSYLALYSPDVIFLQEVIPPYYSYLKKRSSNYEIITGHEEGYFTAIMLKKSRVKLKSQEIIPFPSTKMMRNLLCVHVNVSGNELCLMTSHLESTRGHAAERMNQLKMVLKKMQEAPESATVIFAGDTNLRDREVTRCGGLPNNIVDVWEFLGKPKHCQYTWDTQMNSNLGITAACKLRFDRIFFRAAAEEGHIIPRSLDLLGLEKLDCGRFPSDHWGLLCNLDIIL
#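 Read-out basis: percent inhibition. System: recombinant human TDP2. Buffer or medium: Mg2+-containing Tris-HCl buffer, pH 7.5. Repeats: single replicate. Timing: reaction 2 h, 37 °C. Benchmarks: high control without enzyme, low control DMSO plus TDP2. Probe or stimulus: 5 mM T5PNP. Doses: 12.8 µM only. Measured by: epi absorbance of p-nitrophenol freed from T5PNP by hydrolysis.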
# MBD2 DNA inh: blocks human MBD2 binding to methylated DNA; TR-FRET, MBD2 binding to methylated oligonucleotide; inhibition, % at 4.4 µM; 370,000 compounds, 0.31% hits; AID 686964; in the data active = inhibition above about 13%
# LEDGF integ inh: blocks HIV-1 LEDGF/p75-dependent DNA integration; TR-FRET IN-LEDGF/p75 DNA integration, Eu/Cy5; 370,000 compounds, 0.64% hits; inhibition, % at 3.7 µM;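 active = inhibition above the screen-wide mean plus 3 SD, cut at about 13% in these data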;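 also: signal is the Cy5 over europium emission ratio at 671 and 618 nm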
# HCV core dimer: HCV core protein dimerization inhibition | TR-FRET GST/Flag-core106 dimerization, 1536-well | inhibition, % at 5 µM | 300,000 compounds, 0.33% hits;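 active = inhibition above the mean of all tested compounds plus 3 SD, set per screening campaign, cut at about 45% in these data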
#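 System: GST-tagged and Flag-tagged HCV core protein residues 1-106 / Input: core106 proteins, GST 13.5 nM and Flag 17 nM / Buffer or medium: KF-containing HEPES buffer, pH 7.45, DTT, CHAPS, BSA / Probe or stimulus: Eu-anti-GST and XL665-anti-Flag labelled anti-tag antibodies / Schedule: 4 h, 22.5 °C incubation / Technique: TR-FRET 671 and 617 nm emission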
# IN multimer up: activates HIV-1 integrase multimerization in LEDGF counter-screen | shares compounds with LEDGF integ inh | TR-FRET HIV-1 integrase multimerization, biochemical | activation, % at 7.7 µM | 2,000 compounds, 17% hits; in the data active = activation above about 8.9%
# TR-FRET interf: counter-screen for LEDGF/p75 integration inhibitors: TR-FRET optical interference. shares compounds with LEDGF integ inh. inhibition, % at 7.7 µM. 2,000 tested, under 10 active. TR-FRET optical interference counterscreen, HIV-1 IN multimerization;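 active = inhibition above the mean over all tested compounds plus 3 SD, which no compound reached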
# IN-LEDGF confirm: confirmation of HIV-1 LEDGF/p75-dependent integration inhibitors; inhibition, % at 3.7 µM; shares compounds with LEDGF integ inh; 2,000 compounds, 36% hits; TR-FRET LEDGF/p75-dependent HIV-1 integration, biochemical; in the data active = inhibition above about 14%
# Numbers stand for hits; i = inactive; nt = no result given.
SMILES,UHRF1 binding,TDP2 absorb,MBD2 DNA inh,LEDGF integ inh,HCV core dimer,IN multimer up,TR-FRET interf,IN-LEDGF confirm
CCOC(=O)N1C(=O)C[C@](Sc2ccc(OC)cc2)(C(=O)N2CCOCC2)[C@H]1c1ccc(OC)cc1,i,i,i,i,nt,nt,nt,nt
CCS(=O)(=O)C1=NN2C(=N)/C(=C\c3ccc(SCc4ccco4)o3)C(=O)N=C2S1,38,i,i,43,nt,15,i,53
Cc1cccc2nc(CSCc3ccco3)cn12,i,i,i,16,i,i,i,i
CC(C)(C)OC(=O)N1CCC(C(=O)N[C@@H](Cc2ccccc2)C(=O)O)(c2ccccc2)CC1,i,i,i,18,i,i,i,15
CC[C@@H](C)CN1C(=O)N[C@@H](c2ccccc2)C(C(C)=O)=C1C,i,i,i,18,i,i,i,19
CSC1=NC2C(N1)N(C)C(=O)N2C (configuration not stated),i,i,i,35,i,i,i,i
O=C1OC(c2ccccc2)=N/C1=C\C=C\c1ccco1,32,i,i,41,i,i,i,i
O=C(N/C=C/c1ccco1)NCc1ccccc1,23,i,i,28,i,14,i,44
CCOC(=O)[C@]12CCC=C1N(Cc1ccccc1)C(=O)[C@H](CC(=O)NCCCCc1ccccc1)C2,i,i,i,i,nt,nt,nt,nt
O=C(NCCSc1c[nH]c2ccccc12)c1ccc(Br)o1,i,i,i,i,i,nt,nt,nt
O=C(NCc1ccncc1)C1CCN(S(=O)(=O)c2cc(Cl)ccc2Cl)CC1,i,i,i,20,i,i,i,i
Cc1ccc(-c2nc(NCc3ccc(F)cc3)n(S(C)(=O)=O)n2)cc1,i,i,i,14,i,i,i,i
O=c1[nH]c2cc3c(cc2cc1CN(Cc1cccnc1)Cc1nnnn1Cc1ccco1)OCCO3,34,i,i,39,i,14,i,28
COc1ccc(CN2C(C(=O)NCC(C)C)CSCCS2(=O)=O)cc1 (configuration not stated),i,i,i,i,nt,nt,nt,nt
COc1ccc(OC)c(NC(=O)COC(=O)/C=C/c2ccco2)c1,i,i,i,22,nt,i,i,i
COc1cccc(C(C2=C(O)CC(C)(C)CC2=O)C2C(=O)CC(C)(C)CC2=O)c1 (configuration not stated),i,i,i,i,i,nt,nt,nt
CC(=O)c1ccc(NC(=O)C(C)OC(=O)/C=C/c2ccco2)cc1 (configuration not stated),i,i,i,19,nt,i,i,i
O=C(O)CCCN1C(=O)/C(=C\c2ccc(-c3nc4ccccc4s3)o2)SC1=S,i,i,i,i,i,nt,nt,nt
CCC(CC)C(=O)N(C)c1c(C)nc2c(OCc3ccc(C#N)cc3)cccn12,i,i,i,15,nt,i,i,i
CN(C)CC(=O)N[C@@H]1C=C[C@@H](CC(=O)NCCN2CCCCC2)O[C@@H]1CO,i,i,i,28,nt,i,i,i
COc1ccc(NCc2cc3cc(OC)ccc3[nH]c2=O)cc1,i,i,i,16,i,i,i,i
CC(CC(=O)O)Nc1ccccc1O (configuration not stated),i,i,i,35.0,i,i,i,i
COC(=O)c1cn(-c2ccc(-c3noc4c3C(=O)N(CC(=O)N3CCOCC3)CC4)cc2)nn1,i,i,i,i,nt,nt,nt,nt
O=C(NCc1ccc(F)c(F)c1)C1CCCN(c2nc3ccccc3o2)C1 (configuration not stated),i,i,i,i,nt,nt,nt,nt
C=CCOC(=O)N[C@H](c1ccc(-c2ccccc2)cc1)[C@H](C)/C=C/CC(=O)OC,i,i,i,i,nt,nt,nt,nt
SMILES,UHRF1 binding,TDP2 absorb,MBD2 DNA inh,LEDGF integ inh,HCV core dimer,IN multimer up,TR-FRET interf,IN-LEDGF confirm
CN1C2=N[C@@H](c3ccc4c(c3)OCO4)CC(=O)N2/C(=C\c2ccccc2)[C@@H]1c1ccccc1,i,i,i,i,nt,nt,nt,nt
Cc1ccc(S(=O)(=O)NCC(=O)OC(C)C(=O)c2ccccc2)cc1 (configuration not stated),i,i,i,23,i,i,i,i
CC1(C)N([O-])C(c2cccs2)=C[N+]1=O,i,i,i,24,i,i,i,29
N#C/C(=N\Nc1cc(Cl)cc(Cl)c1)c1nnc2n1CCCCC2,i,i,i,64,i,i,i,i
CCOC(=O)C1=C(N)n2c(s/c(=C\c3ccco3)c2=O)=C(C(=O)OC(C)C)C1c1ccco1 (configuration not stated),21,i,i,51,i,i,i,i
Nc1cc(N)cc(C(=O)c2ccccc2)c1,i,i,i,21.1,nt,i,i,i
Cc1ccc2c(Cl)cc(Cl)c(OCC(=O)NCCc3ccccn3)c2n1,i,i,i,i,i,nt,nt,nt
O=C1CCCC2=C1C(c1ccc(Br)cc1)c1c([nH]c(=S)[nH]c1=O)N2 (configuration not stated),i,i,i,i,i,nt,nt,nt
Cc1cc(C(=O)COC(=O)Cc2n[nH]c(=O)c3ccccc23)c(C)n1-c1cccc(C(F)(F)F)c1,i,i,i,30,i,i,i,i
Cc1nc2c(O)c3c(c(O)c2nc1C)C1C=CC3CC1,i,i,i,21,nt,i,i,i
O=S(=O)(O)c1cc(Cl)cc(N=Nc2ccc(O)cc2O)c1O,i,i,i,72,nt,14,i,31
Cc1ccccc1NC(=O)N(C)[C@H]1C[C@H]2c3[nH]c4c(-c5ccc6c(c5)OCO6)cccc4c3CCN2C[C@H]1[C@H](C)O,i,i,i,i,nt,nt,nt,nt
O=C(O)c1ccc(NS(=O)(=O)c2ccc3c(c2)C2C=CCC2C(c2ccccc2F)N3)cc1 (configuration not stated),i,i,i,43,nt,17,i,33
Cc1noc(/C=C/c2ccco2)c1S(=O)(=O)N1CCC(C(=O)NCc2ccco2)CC1,i,i,i,33.1,i,i,i,i
O=C(Cc1csc(N2CCOCC2)n1)N/N=C/c1ccc(O)c(O)c1O,i,i,i,55.2,nt,44.1,i,60.0
Cc1ccc(C(=O)CC(C(=O)O)n2cccn2)cc1 (configuration not stated),i,i,i,i,i,nt,nt,nt
Cc1ccc(NC(=O)C2CCCN(c3nnc(-n4cccc4)s3)C2)cc1C (configuration not stated),i,i,i,i,nt,nt,nt,nt
COc1ccccc1-c1cccc2c3c([nH]c12)[C@@H]1C[C@H]2[C@@H](CN1CC3)[C@H](C)ON2C,i,i,i,i,nt,nt,nt,nt
COC(=O)C1CN(Cc2ccc(OC)cc2)CCS(=O)(=O)N1Cc1cn(CCOC(C)=O)nn1 (configuration not stated),i,i,i,i,nt,nt,nt,nt
Clc1ccc(Nc2ccc(NCc3ccccc3)nn2)cc1,i,i,i,i,i,nt,nt,nt
C=CS(=O)(=O)N(Cc1ccc(F)cc1)C(=C)C(=O)OC,i,i,i,i,nt,nt,nt,nt
CCCCOCCCNC(=O)C[C@H]1C[C@@]2(C(=O)OC)C(=C[C@H](C3CCCC3)O[C@@H]2C)N(Cc2ccc(Cl)cc2Cl)C1=O,i,i,i,i,nt,nt,nt,nt
CC(C)(C)OC(=O)C[C@H]1C/C=C\C[C@@H](CC(=O)NCCO)C(=O)NC[C@@H](c2ccccc2)OC1=O,i,i,i,76,nt,i,i,i
